In assay [1] the target is T1, Substance-K receptor (Rattus norvegicus) (UniProt P16610).
T1 sequence (whole entry): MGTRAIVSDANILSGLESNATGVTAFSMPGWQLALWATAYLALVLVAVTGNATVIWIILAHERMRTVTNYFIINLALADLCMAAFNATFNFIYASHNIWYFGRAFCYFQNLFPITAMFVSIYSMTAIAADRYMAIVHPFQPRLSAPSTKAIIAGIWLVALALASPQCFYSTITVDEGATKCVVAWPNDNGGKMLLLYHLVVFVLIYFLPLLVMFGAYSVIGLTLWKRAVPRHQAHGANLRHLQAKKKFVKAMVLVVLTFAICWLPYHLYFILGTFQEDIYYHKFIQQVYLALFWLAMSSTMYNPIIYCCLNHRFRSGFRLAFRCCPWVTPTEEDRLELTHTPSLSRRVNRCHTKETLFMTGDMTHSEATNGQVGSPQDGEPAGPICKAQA
Description: Antagonist activity at NK2 receptor in rat urinary bladder assessed as effect on beta-Ala8]NKA(4-10)-induced mechanical activity. The class given is functional. The following applies: filed as antagonist. The gist of the method: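 Isolated smooth muscle strips were held in oxygenated (96% O2/4% CO2) Krebs–Henseleit at NaCl 119, NaHCO3 25, KH2PO4 1.2, MgSO4 1.5, CaCl2 2.5, KCl 4.7 and glucose 11 mM. Cumulative agonist concentration–response curves were run after 15 min antagonist incubation. pKB = log(dose ratio − 1) − log[antagonist], as the mean of individual values.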

For the next assay, the target named is T2, Substance-K receptor (Homo sapiens, UniProt P21452).
T2 sequence (P21452 whole entry): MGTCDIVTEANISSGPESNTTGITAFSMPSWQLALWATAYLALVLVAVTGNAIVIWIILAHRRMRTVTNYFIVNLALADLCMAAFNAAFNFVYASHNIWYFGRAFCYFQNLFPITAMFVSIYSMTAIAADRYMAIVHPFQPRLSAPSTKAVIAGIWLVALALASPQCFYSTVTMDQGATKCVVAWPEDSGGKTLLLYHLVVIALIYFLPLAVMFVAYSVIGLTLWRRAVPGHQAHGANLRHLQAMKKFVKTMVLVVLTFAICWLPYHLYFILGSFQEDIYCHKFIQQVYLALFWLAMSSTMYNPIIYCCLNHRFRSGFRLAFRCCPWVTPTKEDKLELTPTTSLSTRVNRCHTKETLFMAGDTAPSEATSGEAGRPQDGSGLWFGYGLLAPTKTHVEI
Description: Displacement of [125I]neurokinin A from human NK2 receptor expressed in CHOK1 cells. The class given is cell-based, CHO-K1. The gist of the method:
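Competition binding was run on membranes of cells stably transfected with the human receptor: U-373MG for NK-1, CHO-K1 for NK-2 and NK-3. NK-1 used [3H][Sar9]SP sulfone at 1.2 nM. Affinity is given as pKi (−log Ki).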
On the technique in general: In a radioligand displacement assay an active substance lowers the binding of a labelled ligand.

Structures are written as SMILES.

One may read the pKb as −log10 of the Kb, conventionally taken in molar units. A word on the Ki: it is a measure of affinity in units of concentration, obtained from inhibition or displacement. High values mean weaker binding, low ones tighter binding. Consider `O=C1C[C@@H](NC(=O)CN2CCC[C@H]2CO)C(=O)NC[C@@H](Cc2ccccc2)NC(=O)[C@H](Cc2ccccc2)NC(=O)[C@H](Cc2c[nH]c3ccccc23)N1`, for which, in assay [1], the negative-log Kb (pKb) was 8.9. Moreover, the Ki on Substance-K receptor is recorded as 0.316 nM (antagonist).
In the case of `CN1CCN(CC(=O)N[C@@H]2CC(=O)N[C@@H](Cc3c[nH]c4ccccc34)C(=O)N[C@@H](Cc3ccccc3)C(=O)N[C@H](Cc3ccccc3)CNC2=O)CC1`, the negative-log Kb (pKb) in assay [1] was 8.5. For the same molecule, the inhibition constant Ki at Substance-K receptor is 1.58 nM (antagonist).
The matching figures for `O=C1C[C@@H](NC(=O)CN2CCC(O)CC2)C(=O)NC[C@@H](Cc2ccccc2)NC(=O)[C@H](Cc2ccccc2)NC(=O)[C@H](Cc2c[nH]c3ccccc23)N1`: 9.1 and 0.126 nM (antagonist).
In the case of `CS(=O)(=O)N1CCC(N[C@@H]2CC(=O)N[C@@H](Cc3c[nH]c4ccccc34)C(=O)N[C@@H](Cc3ccccc3)C(=O)N[C@H](Cc3ccccc3)CNC2=O)CC1`, the pKb in assay [1] is 9.5. For the same molecule, the Ki on Substance-K receptor is listed as 0.0631 nM (antagonist).
For the molecule `O=C1C[C@@H](NC(=O)CN2CC[S+]([O-])CC2)C(=O)NC[C@@H](Cc2ccccc2)NC(=O)[C@H](Cc2ccccc2)NC(=O)[C@H](Cc2c[nH]c3ccccc23)N1`, in assay [1], the negative-log Kb (pKb) was 8.7. For the same molecule, at Substance-K receptor, the Ki is reported as 0.316 nM (antagonist).
Consider `CC(=O)N1CCN([C@@H]2CC(=O)N[C@@H](Cc3c[nH]c4ccccc34)C(=O)N[C@@H](Cc3ccccc3)C(=O)N[C@H](Cc3ccccc3)CNC2=O)CC1`, for which the pKb in assay [1] is 9.6. The inhibition constant Ki on Substance-K receptor is 0.126 nM (antagonist).
In the case of `O=C1C[C@@H](NC(=O)CN2CCOCC2)C(=O)NC[C@@H](Cc2ccccc2)NC(=O)[C@H](Cc2ccccc2)NC(=O)[C@H](Cc2c[nH]c3ccccc23)N1`, the pKb in assay [1] is 8.5.
On to `O=C1C[C@@H](N2CCC(N3CCOCC3)CC2)C(=O)NC[C@@H](Cc2ccccc2)NC(=O)[C@H](Cc2ccccc2)NC(=O)[C@H](Cc2c[nH]c3ccccc23)N1`, for which the negative logarithm of the Kb (pKb) in assay [1] is 8.9. Further, the inhibition constant Ki at Substance-K receptor was 0.2 nM (antagonist).
`O=C1C[C@@H](NC(=O)CN2CCC(N3CC[S+]([O-])CC3)CC2)C(=O)NC[C@@H](Cc2ccccc2)NC(=O)[C@H](Cc2ccccc2)NC(=O)[C@H](Cc2c[nH]c3ccccc23)N1`: the negative-log Kb (pKb) in assay [1] was 9. The inhibition constant Ki at Substance-K receptor is 0.251 nM (antagonist).
Taken in the same sequence, the figures for `O=C1C[C@@H](NC[C@H](O)[C@@H](O)[C@H](O)[C@H](O)CO)C(=O)NC[C@@H](Cc2ccccc2)NC(=O)[C@H](Cc2ccccc2)NC(=O)[C@H](Cc2c[nH]c3ccccc23)N1` were 8.8 and 0.398 nM (antagonist).
With `O=C1C[C@@H](NC2CCS(=O)(=O)CC2)C(=O)NC[C@@H](Cc2ccccc2)NC(=O)[C@H](Cc2ccccc2)NC(=O)[C@H](Cc2c[nH]c3ccccc23)N1`, in assay [1], the pKb is 9.3. Further, the Ki on Substance-K receptor was 0.158 nM (antagonist).
The matching figures for `CC(=O)N[C@@H]1[C@@H](O)[C@H](O)[C@@H](CO)O[C@H]1NC(=O)C[C@H](NC(C)=O)C(=O)N[C@@H]1CC(=O)N[C@@H](Cc2c[nH]c3ccccc23)C(=O)N[C@@H](Cc2ccccc2)C(=O)N[C@H](Cc2ccccc2)CNC1=O`: 7.7 and 25.1 nM (antagonist).
Regarding `CC(=O)N[C@@H](CN[C@@H]1CC(=O)N[C@@H](Cc2c[nH]c3ccccc23)C(=O)N[C@@H](Cc2ccccc2)C(=O)N[C@H](Cc2ccccc2)CNC1=O)[C@@H](O)[C@H](O)[C@H](O)CO`, in assay [1], the pKb was 8.1. The Ki at Substance-K receptor is on record as 2 nM (antagonist).
The matching figures for `NS(=O)(=O)N1CCC(N[C@@H]2CC(=O)N[C@@H](Cc3c[nH]c4ccccc34)C(=O)N[C@@H](Cc3ccccc3)C(=O)N[C@H](Cc3ccccc3)CNC2=O)CC1`: 9.5 and 0.0501 nM (antagonist).
As to `CN1CCC(N[C@@H]2CC(=O)N[C@@H](Cc3c[nH]c4ccccc34)C(=O)N[C@@H](Cc3ccccc3)C(=O)N[C@H](Cc3ccccc3)CNC2=O)CC1`, the pKb in assay [1] was 9. In addition, the inhibition constant (Ki) on Substance-K receptor is reported as 0.2 nM (antagonist).
For the molecule `O=C1C[C@@H](NC2CC[S+]([O-])CC2)C(=O)NC[C@@H](Cc2ccccc2)NC(=O)[C@H](Cc2ccccc2)NC(=O)[C@H](Cc2c[nH]c3ccccc23)N1` (stereo not given in full), the negative logarithm of the Kb (pKb) in assay [1] was 9.1. The inhibitory constant (Ki) on Substance-K receptor was 0.0251 nM (antagonist).
The matching figures for `O=C1CC(NC(=O)[C@@H](O)[C@H](O)[C@@H](O[C@@H]2O[C@H](CO)[C@H](O)[C@H](O)[C@H]2O)[C@@H](O)CO)C(=O)NC[C@@H](Cc2ccccc2)NC(=O)[C@H](Cc2ccccc2)NC(=O)[C@H](Cc2c[nH]c3ccccc23)N1` (stereo not given in full): 8.7 and 3.98 nM (antagonist).
With `O=C1C[C@@H](N2CCC(N3CCCCC3)CC2)C(=O)NC[C@@H](Cc2ccccc2)NC(=O)[C@H](Cc2ccccc2)NC(=O)[C@H](Cc2c[nH]c3ccccc23)N1`, in assay [1], the pKb was 8.9. Besides, the Ki on Substance-K receptor is given as 0.2 nM (antagonist).
The matching figures for `CS(=O)(=O)N1CCN([C@@H]2CC(=O)N[C@@H](Cc3c[nH]c4ccccc34)C(=O)N[C@@H](Cc3ccccc3)C(=O)N[C@H](Cc3ccccc3)CNC2=O)CC1`: 9.3 and 3.16 nM (antagonist).
The matching figures for `O=C1C[C@@H](NC[C@H](O)[C@@H](O)[C@H](O[C@@H]2O[C@H](CO)[C@H](O)[C@H](O)[C@H]2O)[C@H](O)CO)C(=O)NC[C@@H](Cc2ccccc2)NC(=O)[C@H](Cc2ccccc2)NC(=O)[C@H](Cc2c[nH]c3ccccc23)N1`: 8.2 and 1.26 nM (antagonist).
Taken in the same sequence, the figures for `CN1CCN([C@@H]2CC(=O)N[C@@H](Cc3c[nH]c4ccccc34)C(=O)N[C@@H](Cc3ccccc3)C(=O)N[C@H](Cc3ccccc3)CNC2=O)CC1` were 9.2 and 0.398 nM (antagonist).
On to `O=C1C[C@@H](NC2CCSCC2)C(=O)NC[C@@H](Cc2ccccc2)NC(=O)[C@H](Cc2ccccc2)NC(=O)[C@H](Cc2c[nH]c3ccccc23)N1`, for which the pKb in assay [1] is 7.8. For the same molecule, on Substance-K receptor, the inhibitory constant (Ki) was 0.1 nM (antagonist).
The matching figures for `O=C1C[C@@H](NC[C@H](O)[C@@H](O)[C@@H](O[C@H]2O[C@H](CO)[C@@H](O)[C@H](O)[C@H]2O)[C@H](O)CO)C(=O)NC[C@@H](Cc2ccccc2)NC(=O)[C@H](Cc2ccccc2)NC(=O)[C@H](Cc2c[nH]c3ccccc23)N1`: 8.5 and 0.631 nM (antagonist).
Taken in the same sequence, the figures for `CN(C1CCOCC1)[C@@H]1CC(=O)N[C@@H](Cc2c[nH]c3ccccc23)C(=O)N[C@@H](Cc2ccccc2)C(=O)N[C@H](Cc2ccccc2)CNC1=O` were 8.8 and 0.158 nM (antagonist).
Taken in the same sequence, the figures for `O=C1C[C@@H](NC[C@H](O)[C@H](O)[C@@H](O[C@H]2O[C@H](CO)[C@@H](O[C@@H]3O[C@@H](CO)[C@H](O)[C@@H](O)[C@@H]3O)[C@H](O)[C@H]2O)[C@H](O)CO)C(=O)NC[C@@H](Cc2ccccc2)NC(=O)[C@H](Cc2ccccc2)NC(=O)[C@H](Cc2c[nH]c3ccccc23)N1` were 8.5 and 0.501 nM (antagonist).
As to `O=C1C[C@H](NC2CCOCC2)C(=O)N[C@@H](Cc2c[nH]c3ccccc23)C(=O)N[C@@H](Cc2ccccc2)C(=O)N[C@H](Cc2ccccc2)CN1`, in assay [1], the pKb was 7.8. Also, the inhibitory constant (Ki) at Substance-K receptor is given as 6.31 nM (antagonist).
With `CC(=O)N[C@H]1[C@H](NC(=O)CCC(=O)N[C@@H]2CC(=O)N[C@@H](Cc3c[nH]c4ccccc34)C(=O)N[C@@H](Cc3ccccc3)C(=O)N[C@H](Cc3ccccc3)CNC2=O)O[C@H](CO)C(O)[C@@H]1O` (single isomer, unassigned), the pKb in assay [1] was 7.6. On Substance-K receptor, the Ki is 1.58 nM (antagonist).
The matching figures for `NC1CCN([C@@H]2CC(=O)N[C@@H](Cc3c[nH]c4ccccc34)C(=O)N[C@@H](Cc3ccccc3)C(=O)N[C@H](Cc3ccccc3)CNC2=O)CC1`: 8.5 and 5.01 nM (antagonist).
The matching figures for `O=C1C[C@@H](NC2CCOCC2)C(=O)N[C@@H](Cc2c[nH]c3ccccc23)C(=O)N[C@@H](Cc2ccccc2)C(=O)N[C@H](Cc2ccccc2)CN1`: 7.4 and 7.94 nM (antagonist).
Taken in the same sequence, the figures for `NC(=O)C1CCN(CC(=O)N[C@@H]2CC(=O)N[C@@H](Cc3c[nH]c4ccccc34)C(=O)N[C@@H](Cc3ccccc3)C(=O)N[C@H](Cc3ccccc3)CNC2=O)CC1` were 9.2 and 0.501 nM (antagonist).
In the case of `O=C1CCC(=O)N[C@@H](Cc2c[nH]c3ccccc23)C(=O)N[C@@H](Cc2ccccc2)C(=O)N[C@H](Cc2ccccc2)CN1`, in assay [1], the pKb was 8.3.

For the origin of these results see ChEMBL document CHEMBL1149315, “Insertion of an aspartic acid moiety into cyclic pseudopeptides: synthesis and biological characterization of potent antagonists for the human Tachykinin NK-2 receptor” (J Med Chem, 2004).
